PMC5920785 (Bioorganic & medicinal chemistry, 2017)
pKi: −log10 of the molar value.

Columns and labels:
[1] = test system: SK-N-SH neuroblastoma cells; assay: Cell viability assay; type: cell-based, human; details: MTS; for effect on viability of SK-N-SH cells: highest concentration tested (1 μM), 24 h exposure
Outline: (§1)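 Cells plated overnight in RPMI with 10% heat-inactivated FBS, penicillin (100 U/ml) and streptomycin (100 μg/ml), at 37 °C in humidified 5% CO2. […] MTS read-out by absorbance at 490 nm. Two experiments, each in triplicate wells (n=6); viability averaged relative to untreated cells.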

[2] = test system: MYCN2 neuroblastoma cells; assay: Cell viability assay; type: cell-based, human; details: MTS; for effect on viability of MYCN2 cells: highest concentration tested (1 μM), 24 h exposure
Outline: as §1

[3] = biological target: 20S constitutive proteasome T-L (β2) (Homo sapiens, UniProt P49720+Q99436); assay: In vitro proteasome activity assay, constitutive proteasome T-L activity; type: biochemical
[4] = biological target: immunoproteasome C-L (β1) (Homo sapiens, UniProt P28065); assay: In vitro proteasome activity assay, immunoproteasome C-L activity; type: biochemical; details: for effect on C-L activity of the immunoproteasome: at ≤10 μM
[5] = biological target: 20S constitutive proteasome C-L (β1) (Homo sapiens, UniProt P28072+Q99436); assay: In vitro proteasome activity assay, constitutive proteasome C-L activity; type: biochemical
[6] = biological target: immunoproteasome T-L (β2) (Homo sapiens, UniProt P40306+P49720); assay: In vitro proteasome activity assay, immunoproteasome T-L activity; type: biochemical
[7] = biological target: 20S constitutive proteasome CT-L (β5) (Homo sapiens, UniProt P20618+P28074); assay: In vitro proteasome activity assay, constitutive proteasome CT-L activity; type: biochemical
[8] = biological target: immunoproteasome CT-L (β5) (Homo sapiens, UniProt P20618+P28062); assay: In vitro proteasome activity assay, immunoproteasome CT-L activity; type: biochemical; details: for effect on CT-L activity of the immunoproteasome: at ≤10 μM; for change of CT-L activity of the immunoproteasome on inhibition of T-L activity: Fig. S1
[9] = test system: SK-N-Be(2)c neuroblastoma cells; assay: Cell viability assay; type: cell-based, human; details: highest concentration tested (1 μM), 24 h exposure, MTS
Outline: as §1

## CC(C)C[C@H](NC(=O)[C@H](Cc1ccccc1)NC(=O)c1cnccn1)B(O)O [BTZ, bortezomib, reference compound]
[1]; at 0.1–1 μM, 24 h
  cytotoxic effect in SK-N-SH cells: strong cytotoxic effects
[2]; at 0.1–1 μM, 24 h
  cytotoxic effect in MYCN2 cells: strong cytotoxic effects

## CCCCCCCCCCCCNC(=O)N[C@H](C(=O)N[C@H]1CSCCNC(=O)/C=C/[C@H](C)NC1=O)C(C)C [Compound 1, (S)-2-(3-Dodecylureido)-3-methyl-N-((8S,11R,E)-8-methyl-5,10-dioxo-1-thia-4,9-diazacyclododec-6-en-11-yl)butanamide]
[3]
  pKi: 5.75
[4]
  pKi: < 5.00
  effect on C-L activity of the immunoproteasome: no effect
[5]
  pKi: < 5.00
[6]
  pKi: 5.86
[7]
  pKi: 6.55
[8]
  pKi: < 5.00
  effect on CT-L activity of the immunoproteasome: no effect

## CC(C)Cc1ccc([C@H](C)C(=O)N[C@H](C(=O)N[C@H]2CSCCNC(=O)/C=C/[C@H](C)NC2=O)C(C)C)cc1 [Compound 5, (S)-2-((S)-2-(4-Isobutylphenyl)propanamido)-3-methyl-N-((8S,11R,E)-8-methyl-5,10-dioxo-1-thia-4,9-diazacyclododec-6-en-11-yl)butanamide]
[9]
  effect on viability of SK-N-Be(2)c cells: minimal effects
[3]
  pKi: 5.97
[4]
  pKi: < 5.00
  effect on C-L activity of the immunoproteasome: no effect
[1]
  effect on viability of SK-N-SH cells: minimal effects
[5]
  pKi: < 5.00
[6]
  pKi: 6.13
[7]
  pKi: 6.04
[8]
  pKi: < 5.00
  change of CT-L activity of the immunoproteasome on inhibition of T-L activity: stimulate the CT-L activity
  effect on CT-L activity of the immunoproteasome: no effect
[2]
  effect on viability of MYCN2 cells: minimal effects

## CC(C)[C@H](NC(=O)c1cnccn1)C(=O)N[C@H]1CSCCNC(=O)/C=C/[C@H](C)NC1=O [Compound 6, N-((S)-3-Methyl-1-(((8S,11R,E)-8-methyl-5,10-dioxo-1-thia-4,9-diazacyclododec-6-en-11-yl)amino)-1-oxobutan-2-yl)pyrazine-2-carboxamide]
[9]
  effect on viability of SK-N-Be(2)c cells: minimal effects
[3]
  pKi: 6.04
[4]
  pKi: < 5.00
  effect on C-L activity of the immunoproteasome: no effect
[1]
  effect on viability of SK-N-SH cells: minimal effects
[5]
  pKi: < 5.00
[6]
  pKi: 6.12
[7]
  pKi: 5.91
[8]
  pKi: < 5.00
  change of CT-L activity of the immunoproteasome on inhibition of T-L activity: stimulate the CT-L activity
  effect on CT-L activity of the immunoproteasome: no effect
[2]
  effect on viability of MYCN2 cells: minimal effects
